KCC2 mod: modulates chloride dependent transport by human KCC2. Q9H2X9. KCC2 cells, thallium flux FluoZin-2 fluorescence. B-score of Tl+ flux slope (higher = more flux/activation; lower = inhibition) at 10 µM. 190,000 compounds, 2.2% hits. AID 1456;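 active = thallium flux slope and its plate-corrected score both differing from the plate sample mean at a set confidence after two filtering rounds, in either direction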;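 also: slope of fluorescence scaled to starting intensity during 10 to 20 s after thallium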
KCNK9 block: inhibitors of human KCNK9 two-pore domain potassium channel. Q9NPC2. HEK293 KCNK9, FluxOR thallium flux fluorescence; active compounds read low. B-score at 10 µM. 310,000 compounds, 1.2% hits;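 active = ratio B-score over 3 SD below the library mean, with starting fluorescence within 5 SD of its mean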;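 also: negative B-score means less thallium flux so channel inhibition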
KCNQ1 block: inhibitors of human KCNQ1 potassium channel. P51787. CHO-K1 KCNQ1, FluxOR thallium flux fluorescence; active compounds read high. B-score at 10 µM. 310,000 compounds, 1.3% hits;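 active = compounds whose thallium flux B-score, printed positive for inhibition, exceeds three library SD while starting fluorescence stays within three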;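 also: channel opened by potassium depolarization with thallium stimulus after 20 min compound exposure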
KCNQ1 pot: potentiates or activates the human KCNQ1 potassium channel; P51787; B-score at 10 µM; 310,000 compounds, 0.35% hits; CHO-K1 KCNQ1, thallium flux FluxOR fluorescence; active compounds read high;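 active = fluorescence ratio B-score, a plate-corrected score, at least three library SD, with initial intensity B-score within 5 SD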
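Schedule – 37 °C overnight plating, 90-min dark dye load, 20-min compound pretreatment · System – stable KCNQ1 CHO-K1 line · Probe or stimulus – thallium- and potassium-containing depolarizing buffer · Measured by – kinetic FluxOR fluorescence, 10 s baseline plus 110 s post-stimulus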
KCNK3 inh: human KCNK3 channel inhibition, primary screen; O14649; CHO-KCNK3 thallium flux, FluxOR fluorescence; active compounds read low; B-score at 10 µM; 340,000 compounds, 0.84% hits; AID 602410;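 active = B-score under library mean minus 4 SD, starting fluorescence ratio at most library mean plus 5 SD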;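 also: more negative B-score means stronger inhibition of thallium flux through KCNK3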
Target sequence (O14649 whole entry, looked up): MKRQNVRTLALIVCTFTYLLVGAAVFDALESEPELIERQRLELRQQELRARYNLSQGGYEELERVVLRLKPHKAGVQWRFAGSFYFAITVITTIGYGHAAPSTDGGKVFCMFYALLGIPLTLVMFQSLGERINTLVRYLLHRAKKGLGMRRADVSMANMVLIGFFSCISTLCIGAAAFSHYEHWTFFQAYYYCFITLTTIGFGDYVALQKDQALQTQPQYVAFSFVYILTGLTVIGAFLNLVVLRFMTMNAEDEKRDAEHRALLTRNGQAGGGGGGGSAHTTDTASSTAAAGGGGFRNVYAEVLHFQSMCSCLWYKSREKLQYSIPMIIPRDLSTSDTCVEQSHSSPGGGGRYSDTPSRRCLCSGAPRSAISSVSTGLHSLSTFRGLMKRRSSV
hERG rescue: shields human hERG channel from block by proarrhythmic agents. Q12809. CHO-hERG, FluxOR thallium flux, dofetilide IC70 present. activation (rescue from dofetilide block), less the hit threshold, % at 10 µM. 310,000 compounds, 0.51% hits. AID 1511;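 active = activation above the mean of controls blocked by dofetilide plus 5 SD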;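 also: thallium influx through hERG after potassium depolarization seen as dye fluorescence rise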
KCNK3 inh conf: confirmation of human KCNK3 two-pore domain potassium channel inhibitors; shares compounds with KCNK3 inh; CHO-KCNK3 thallium flux, FluxOR fluorescence; 0% buffer, 100% carvedilol maximal block; ratio percent of control, % at 10 µM; 2,400 compounds, 99% hits; AID 651638;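 active = ratio percent of control, averaged over triplicates, above buffer control mean plus 5 SD, cut at about 64% in these data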;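 also: ratio is the fluorescence rise from min to max over baseline after thallium stimulus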
KCNK3 uninduced: counter-screen for KCNK3 inhibitors: effect in non-induced cells; non-induced KCNK3 parental cells, FluxOR thallium flux; active compounds read low; thallium flux ratio (lower = more inhibition) at 10 µM; 2,400 compounds, 40% hits; shares compounds with KCNK3 inh;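 active = thallium flux ratio, averaged over three wells, more than 5 SD below the buffer control mean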;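 also: host cells are CHO cells without KCNK3 induction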
Hits are given with their value; - = inactive; . = no result shown. In the library only some 4.1% were active in any assay of this set; here they are far more common.

SMILES | KCC2 mod | KCNK9 block | KCNQ1 block | KCNQ1 pot | KCNK3 inh | hERG rescue | KCNK3 inh conf | KCNK3 uninduced
CCCn1c(SCC(=O)N(C)CC(=O)Nc2ccc(C)cc2)n[nH]c1=O | . | . | . | . | - | . | . | .
CCOC(=O)/C(=C\c1ccc(N2CCC(c3ccccc3)=N2)cc1)C(C)=O | . | . | . | . | -12.2 | . | - | -
O=C(CNC(=O)c1cccc(F)c1)OCCOc1cccc(Cl)c1 | . | - | - | - | -8.7 | - | 104 | -
O=C(OCC(=O)c1ccccc1Cl)C1=NN(c2ccccc2)C(=O)CC1 | . | . | . | . | - | . | . | .
CC(C)(C)c1ccccc1OCCOCCN1CCCCCC1 | - | - | - | - | - | - | . | .
CC(=O)N1N=C2/C(=C/c3ccccc3)CCCC2C1c1ccccc1 (stereo not drawn) | - | - | - | - | -9.64 | - | 103.3 | -
COc1cccc(NC(=O)CN(C)C(=O)C(Sc2ccccc2)c2ccccc2)c1 (stereo not drawn) | . | . | . | . | - | . | . | .
Cc1cccc(Nc2cc(C)c3c(O)cccc3n2)c1C | - | - | - | - | -9.7 | - | 111 | -
CCCc1cc(NCCCn2ccnc2)n2nc(C)c(-c3ccccc3)c2n1 | - | - | - | - | -8.85 | - | 108.7 | 0.149
Cc1ccc(N(CC(=O)NCC2CCCO2)S(=O)(=O)c2ccccc2)c(C)c1 (stereo not drawn) | . | - | - | - | - | - | . | .
O=C(O)c1c(C(=O)N2N=C3/C(=C/c4ccccc4)CCCC3C2c2ccccc2)cccc1[N+](=O)[O-] (stereo not drawn) | - | - | - | - | - | - | . | .
COCCN(C(=O)COC(=O)/C=C/c1ccc2ccccc2n1)c1c(N)n(Cc2ccccc2)c(=O)[nH]c1=O | . | - | - | - | -12 | - | 55 | -
CCOc1ccc(C2C(C#N)=C(N)SC(N)=C2C#N)cc1OCC | . | - | - | - | -12 | - | 108 | 0.15
CN1CCN(C(=S)NC(=O)c2ccccc2Cl)CC1 | . | - | - | - | - | - | . | .
CSc1ccc(C2Nc3cccc4cccc(c34)N2)cc1 | . | - | 6 | - | -8.84 | - | 111.7 | -
CCCSc1nc(NCc2ccco2)c2c3c(sc2n1)COC(C)(C)C3 | - | - | 6 | - | -9.56 | - | 108.0 | -
COc1ccc(C)cc1NC(=O)C1CCN(S(=O)(=O)c2ccc3c(c2)NC(=O)CO3)CC1 | . | - | - | - | - | - | . | .
COc1ccc(OC)c(-c2csc(NC(=O)Cc3ccccc3F)n2)c1 | . | -6.7 | - | - | - | - | 98 | -
CCc1ccc2c(CN(C)Cc3ccc(OC(F)F)c(OC)c3)cc(=O)oc2c1 | . | - | - | - | -16 | - | 128 | 0.15
COC(=O)c1cc(NC(=O)c2ccccc2)c(=O)oc1C/C=N\OCc1ccc(Cl)cc1Cl | - | - | 13 | - | -11 | - | 116 | 0.13
CCc1ccc(C)[n+](CC(=O)c2cccs2)c1 | . | - | - | - | - | - | . | .
Cc1[nH]c2ccccc2c1CCN(Cc1cccnc1)C(=S)Nc1ccc(F)cc1 | - | - | - | - | -10 | - | 92 | 0.15
CCOC(=O)Cn1c(CN2CCN(C(c3ccccc3)c3ccccc3)CC2)nc2c1c(=O)n(C)c(=O)n2C | - | - | - | - | -8.8 | - | 102 | -
CC1Cc2ccccc2N1Cc1cccc([N+](=O)[O-])c1 (stereo not drawn) | . | - | - | - | -13 | - | 109 | -
Cc1ccc(-c2cc(C(=O)N/N=C/c3c(C)nn(-c4ccccc4)c3C)n[nH]2)s1 | - | - | - | - | -9.1 | - | 130 | 0.13
SMILES | KCC2 mod | KCNK9 block | KCNQ1 block | KCNQ1 pot | KCNK3 inh | hERG rescue | KCNK3 inh conf | KCNK3 uninduced
O=C(Nc1ccccc1)Nc1ccc(C(=O)N2CCCC2)cc1 | - | - | - | - | - | - | . | .
COCc1cc(C)nc(SCc2ccc(Cl)cc2)c1C#N | . | - | - | - | -11 | - | 96 | 0.15
C=CCOc1ccc(C2C(C#N)=C(N)N(N(C)C)C3=C2C(=O)CCC3)cc1 (stereo not drawn) | . | - | - | - | - | - | . | .
C=CCn1c(NC(C)c2cc(Cl)ccc2O)nc2ccccc21 (stereo not drawn) | - | -6.6 | - | - | -12 | - | 122 | 0.14
CCOC(=O)C1CN(S(=O)(=O)c2cc(OC)ccc2OC)C1 | . | - | - | - | - | - | . | .
CCOc1ccc(OCCC(=O)OCC(=O)NC2CCCC2)cc1 | . | . | . | . | - | . | . | .
CCOC(=O)C1=C(C)NC(C)=C(C(=O)OC)C1c1cccc([N+](=O)[O-])c1 (stereo not drawn) | - | - | - | - | - | - | . | .
CCCCN=C1CC(C)(C)CC(=O)/C1=C(/O)CCC | - | - | - | - | -11 | - | 100 | -
CCOC(=O)c1ccc(NC(=O)CSCc2ccco2)cc1 | - | - | - | - | -9.2 | - | 91 | -
CCCc1nn(-c2cc(Cl)ccc2OC)c2c1C(=O)CC(C)(C)C2 | - | - | - | - | -10.8 | - | 86.7 | -
Cc1ccc2nc(-c3ccc(NC(=S)NC(=O)C(C)C)cc3)sc2c1 | - | - | - | - | - | - | . | .
O=C(CSc1ncnc2c1cnn2CCc1ccccc1)Nc1cccc(C(F)(F)F)c1 | - | - | - | - | -8.86 | - | 128.7 | 0.114
CCCCN(Cc1ccco1)C(=O)C1CCCN(c2ncnc3c2nc2n3CCCCC2)C1 (stereo not drawn) | . | - | - | - | -11 | - | 97 | -
Cc1sc2ncnc(N3CCN(Cc4ccccc4)CC3)c2c1-c1ccccc1 | . | - | - | 57 | -9.6 | - | 112 | 0.16
CSc1ccc(/C=C(/Sc2nnc(-c3ccccc3)o2)C(=O)O)cc1 | - | - | - | - | - | - | . | .
O=C(Cn1c(CSc2ccccc2)nc2ccccc21)Nc1ccccc1 | - | . | . | . | . | . | . | .
CCN(CC)CCNC(=O)c1ccc(NC(=O)c2cn(-c3ccc(F)cc3)nc2-c2cccc(OC)c2)cc1 | . | - | 11 | - | -8.98 | - | 111.3 | 0.146
Cc1ccc(OC(C)C(=O)OCC(=O)Nc2sccc2C(N)=O)cc1 (stereo not drawn) | . | . | . | . | - | . | . | .
CCC1CC(C(=O)Nc2ccccc2)C(=O)O1 (stereo not drawn) | . | - | - | - | - | - | . | .
CCCC(=O)OCC1CN(Cc2ccco2)S(=O)(=O)c2c(F)cccc2O1 (stereo not drawn) | . | . | . | . | - | . | . | .
Cc1ccc(NC(=O)C2CCCN2C(=O)c2cccs2)c(C)c1 (stereo not drawn) | . | - | - | - | - | - | . | .
N#Cc1cccc(CN2CCCN(Cc3ccc(F)cc3)S2(=O)=O)c1 | . | - | - | - | -9.2 | - | 94 | 0.15

High-throughput results (PubChem BioAssay)
